Screening results (PubChem)
Most compounds without a hit are left out; they make up all but 1.6% or so of the library.
GASC-1 inh: inhibitors of human GASC-1 (JMJD2C) demethylase | hit rate 0.069% among 330,000 | Q9H3R0 | GST-JMJD2C(1-420) H3K9me3 demethylation, DELFIA europium | inhibition, % at 2.35 µM | AID 2099;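 active means more than half of a compound's replicate wells show inhibition beyond 50%, single wells judged on their own value; inconclusive means some, but no more than half, of replicates pass 50% inhibition; inactive means no replicate passes 50% inhibition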;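 further: signal counts dimethyl H3K9 product captured on neutravidin plate; 0% = median of DMSO wells and 100% = 0.3 times that DMSO median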
Target sequence (Q9H3R0 1-420 limits assumed): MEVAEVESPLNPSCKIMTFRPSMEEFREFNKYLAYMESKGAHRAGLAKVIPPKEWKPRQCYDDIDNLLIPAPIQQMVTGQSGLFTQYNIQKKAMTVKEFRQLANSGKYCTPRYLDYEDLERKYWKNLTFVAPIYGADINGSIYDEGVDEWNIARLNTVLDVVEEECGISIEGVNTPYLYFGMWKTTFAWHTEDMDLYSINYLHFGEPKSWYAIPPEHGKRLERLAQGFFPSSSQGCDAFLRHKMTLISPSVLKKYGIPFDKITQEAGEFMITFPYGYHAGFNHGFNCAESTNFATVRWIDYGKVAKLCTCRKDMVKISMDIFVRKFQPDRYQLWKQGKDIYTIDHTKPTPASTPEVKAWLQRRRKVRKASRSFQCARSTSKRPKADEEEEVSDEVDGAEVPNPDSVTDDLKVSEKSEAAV
TDP2 inh: TDP2 (human) inhibition, absorbance primary screen | recombinant TDP2, T5PNP hydrolysis, p-nitrophenol absorbance 415 nm | inhibition, % at 12.8 µM | hit rate 0.34% among 370,000;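 active means inhibition above the mean of all tested compounds plus 3 SD, set per campaign, cut at about 25% in these data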;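 further: 0% = DMSO with enzyme and 100% = buffer with substrate but no TDP2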
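Assay system: recombinant human TDP2 / Reagent: T5PNP substrate at 5 mM, a TopII-DNA adduct mimic / Measured by: epi absorbance from released p-nitrophenol / Evaluation: % inhibition relative to enzyme-containing and enzyme-free wells / Control set: enzyme-free and DMSO wells / Replicates: each compound tested once, singlicate / Schedule: enzyme reaction with compound for 2 h at 37 °C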
UBC9 SUMO inh: blocks human SUMOylation mediated by UBC9; P63279; HTRF SUMOylation assay, SAE1/SAE2 + UBC9, in vitro; inhibition, % at 35 µM; hit rate 0.36% among 290,000; AID 2006; in the data active means inhibition above about 50%, passing the limit was not always enough; inconclusive means no clear call, values can overlap the other calls
Target sequence (P63279 whole entry, looked up): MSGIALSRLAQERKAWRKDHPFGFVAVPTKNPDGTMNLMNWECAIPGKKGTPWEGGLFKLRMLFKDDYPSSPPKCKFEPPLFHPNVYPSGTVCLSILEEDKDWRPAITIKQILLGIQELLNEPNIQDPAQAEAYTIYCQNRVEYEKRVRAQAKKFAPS
PAD4 FP inh: PAD4 (human) enzyme inhibition; recombinant PAD4, RCA probe fluorescence polarization; inhibition, % at 6.36 µM; hit rate 0.41% among 330,000; AID 485272;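 active means percent inhibition above a cutoff equal to the mean of all tested compounds plus 3 SD, cut at about 15% in these data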;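 further: 0% = PAD4 with RCA probe and DMSO and 100% = probe without PAD4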
Apaf1 inhib: inhibitors of human Apaf-1 apoptosome | O14727 | reconstituted apoptosome caspase-3 activity, DEVD-Rh110 fluorescence | inhibition, % at 20 µM | hit rate 0.71% among 330,000 | AID 489030; active means inhibition of at least 40% at 20 µM;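 further: plate controls were DMSO wells for no effect and DEVD-CHO caspase inhibitor wells for full effect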
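Material: cell-free apoptosome with Apaf-1, procaspase-3 and caspase-9; Buffer or medium: Hepes pH 7.5 with detergent and BSA; Reagent: cytochrome c trigger plus (Z-DEVD)2-Rh110 caspase-3 substrate; Times: compound with Apaf-1, dATP, procaspase-3 30 min, then 50 min reaction, room temperature; Technique: Rh110 fluorescence intensity.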
GSTO1 counter: blocks human GSTO1 in RBBP9 counter-screen | P78417 | recombinant GSTO1, activity-based probe fluorescence polarization | inhibition, % at 5.96 µM | hit rate 1.1% among 300,000 | AID 1974;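 active means inhibition above the campaign mean inhibition plus 3 SD, cut at about 35% in these data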;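 further: 0% = GSTO1-1 with DMSO and 100% = wells lacking GSTO1-1 enzyme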
Apaf-1 inh conf: Apaf-1 inhibition, single-dose confirmed | inhibition, % at 20 µM | shares compounds with Apaf1 inhib | hit rate 25% among 1,800 | reconstituted apoptosome, caspase-3 DEVD-Rh110 fluorescence | AID 504614;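 active means mean inhibition of at least 40% at 20 µM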;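 further: plate controls were DMSO wells for no effect and DEVD-CHO caspase inhibitor control wells for full effect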
Rh110 interf inh: interferes with Rh110 fluorescence, flagging false Apaf-1 inhibitors | activation (fluorescence interference), % at 20 µM | Rh110 fluorescence interference, quenched caspase reaction | shares compounds with Apaf1 inhib | AID 504615 | 1,800 tested, under 10 active;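 active means signal rise of 40% or more at 20 µM, treated as a fluorescence artifact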
Fluor interf inh: counter-screen for Apaf-1 inhibitors: fluorescence interference, dose response; 460 tested, under 10 active; fluorescence interference counterscreen, Apaf-1 assay format; IC50, µM; shares compounds with Apaf1 inhib; AID 588538; call rule not given here
Starred values were filed as active, the others as inactive; ? = inconclusive; . = not tested or not shown.

SMILES	GASC-1 inh	TDP2 inh	UBC9 SUMO inh	PAD4 FP inh	Apaf1 inhib	GSTO1 counter	Apaf-1 inh conf	Rh110 interf inh	others
CC(C)CN1CN2Cc3ccccc3C2CS1(=O)=O (stereo not drawn)	.	-6	.	.	.	.	.	.
NC1=NC[C@H](Cc2ccccc2)N1CCc1cc(C(F)(F)F)cc(C(F)(F)F)c1	-7	-2	20	-6	54*	4	15	8
Cc1ccc(CN2CC(C(=O)N3CCN(S(=O)(=O)c4ccc(C)cc4C)CC3)CC2=O)cc1 (stereo not drawn)	4	-3	.	0	48*	.	26	7
C=CCn1c(COc2cccc(C)c2)nnc1SC(C)C(=O)NC1CC1 (stereo not drawn)	-8	0	.	-3	41*	.	47*	6	Fluor interf inh=>100
O=[N+]([O-])c1cccnc1C1OCCO1	.	5	.	.	.	.	.	.
Cc1ccc(C(=O)N/N=C/c2ccc(-c3ccccc3[N+](=O)[O-])o2)cn1	0	6	-5	-6	75*	37*	30	5
CCOC(=O)CNc1ccc2c(c1)OCO2	40	5	9	-3	40*	26	19	18
CC(=O)N1CCN(c2ccc(NCc3ccc(-c4cccc(Cl)c4)o3)cc2)CC1	.	.	.	9	43*	.	19	5
COC(=O)[C@H](Cc1ccccc1)N(Cc1cn(Cc2ccccc2)nn1)S(=O)(=O)c1ccccc1Br	.	0	.	.	.	.	.	.
CN(c1c2c(nc3ncnn13)CCCC2)C1CCCCC1	.	6	.	.	.	.	.	.
C[C@@H]1CN([C@@H](C)COC(=O)C(C)(C)C)C(=O)c2cc(NC(=O)Nc3ccccc3)ccc2O[C@@H](C)CCCCO[C@H]1CN(C)S(=O)(=O)c1ccc(F)cc1	.	1	.	.	.	.	.	.
COc1ccc(/C=C2/C(=O)N(c3ccccc3)N=C2C)cc1OC	-8	77*	94	.	96*	.	13	6
CCOc1ccc(N(CC(=O)NC2CCC(C)CC2)S(=O)(=O)c2c(C)noc2C)cc1 (stereo not drawn)	?	-4	-4	2	21	5	.	.
O=C1C=C(c2ccc(OC(F)(F)F)cc2)C[C@@H](c2ccc(F)cc2)C1	-1	.	.	-2	54*	.	18	1
C#CCOCCOCCOCCNc1nc(N2CCN(C(=O)CCCCCCCCCCNC(=O)[C@H]([C@@H](C)CC)n3cc(CCCCCN)nn3)CC2)nc(N2CCN(C(=O)CCCCCCCCCCNC(=O)[C@H](CO)n3cc(CCCCCN)nn3)CC2)n1	-13	.	.	0	71*	-5	48*	9	Fluor interf inh=>100
COc1cccc(C2C(C#N)=C(N)OC(C(C)(C)C)=C2C#N)c1 (stereo not drawn)	9	2	13	-5	5	12	.	.
COc1ccc(-n2c3nc4ccccc4nc3c3c(=N)oc(C)nc32)cc1	-1	1	97	-2	96*	3	67*	6	Fluor interf inh=>100
O=C(OC12CCCN(C1)/C(=C/c1ccc(Cl)cc1)C2)c1ccc(Cl)cc1 (stereo not drawn)	.	4	.	.	.	.	.	.
CCCCOc1ccc(C(=O)NCC(=O)NCC(c2cccs2)N2CCOCC2)cc1 (stereo not drawn)	7	-5	.	-6	41*	.	42*	13	Fluor interf inh=>100
O=C(c1ccccc1)c1ccc(OCC(O)CNC2CCCc3ccccc32)cc1 (stereo not drawn)	-6	-6	-14	-6	52*	3	20	10
CCC(COC(=O)c1ccccc1)Oc1cc(NCc2ccccc2)c2ncn(C(C)C)c2c1 (stereo not drawn)	.	36*	.	0	69*	.	26	10
Clc1ccc(N=c2ssnc2Cl)nc1	54*	-8	3	6	55*	19	67*	3	Fluor interf inh=>100
CCCCCCCCCCCCCCCC(O)C(N)CO (stereo not drawn)	-33	8	8	3	80*	2	21	13
CCOc1ccc(NC(=O)c2c[nH]n3c(=O)cc(C4CCN(C(=O)OC(C)(C)C)CC4)nc23)cc1	-1	1	-4	-3	40*	5	26	4
COc1ccc(CN2C[C@]3(C=C4CCCCC4n4c(=O)n(-c5ccccc5)c(=O)n43)N=C2NC(=O)c2ccccc2)c(OC)c1 (stereo partly drawn)	.	-3	.	.	.	.	.	.
SMILES	GASC-1 inh	TDP2 inh	UBC9 SUMO inh	PAD4 FP inh	Apaf1 inhib	GSTO1 counter	Apaf-1 inh conf	Rh110 interf inh	others
CCOC(=O)c1ccc(N2CSC3=C(C#N)C(c4cccs4)CC(=O)N3C2)cc1 (stereo not drawn)	4	2	36	-12	55*	5	18	2
c1csc(-c2nc3c4ccccc4c4ccccc4c3[nH]2)c1	0	-6	-36	1	44*	-20	32	12
CC(=O)N1CCN(c2ccc(NCc3ccco3)cc2)CC1	10	8	.	-6	-3	.	.	.
CN1C(=O)CC(Nc2cccc3cccc(N)c23)C1=O (stereo not drawn)	10	.	90*	-4	54*	23	12	3
Cc1ccc(Oc2nc(CN3CCOCC3)nc3sc4c(c23)CCC(C)C4)cc1 (stereo not drawn)	6	8	-2	-7	41*	1	21	14
CN(C)C=Nc1c(Br)cc(Br)c2nonc12	9	10	13	-25	43*	6	39	2
COc1ccc(/C=C2\CC3(OC(=O)c4ccco4)CCCN2C3)cc1 (stereo not drawn)	.	-3	.	.	.	.	.	.
C[n+]1c(/C=C/c2ccc(O)cc2)ccc2ccccc21	-15	-9	6	3	7	-8	.	.
O=C(CSc1nnc(-c2cccs2)n1Cc1ccco1)Nc1ccc(OCc2ccccc2)cc1	.	-12	.	.	.	.	.	.
O=C(C[n+]1ccc2ccccc2c1)c1cccc2ccccc12	9	1	22	-5	17	-1	.	.
Nc1ccc2c(S(=O)(=O)O)cccc2c1S(=O)(=O)O	.	-5	.	.	.	.	.	.
CCCCCCCCNS(=O)(=O)CC1NCc2cc(F)ccc21 (stereo not drawn)	.	5	.	.	.	.	.	.
Cc1ccc(-c2nn3c(-c4ccco4)nnc3c3ccccc23)cc1S(=O)(=O)NCC1CCCO1 (stereo not drawn)	-31	-5	24	-5	66*	1	83*	7	Fluor interf inh=>100
C#CCOCCOCCOCCNc1nc(N2CCN(C(=O)CCCCCCCCCCNC(=O)[C@H](CO)n3cc(CCCSC)nn3)CC2)nc(N2CCN(C(=O)CCCCCCCCCCNC(=O)[C@H](CCCCN)n3cc(CCO)nn3)CC2)n1	-29	-4	.	2	74*	.	42*	10	Fluor interf inh=>100
CC1CCCCC1C(=O)N1CCC(Oc2cccnc2)CC1 (stereo not drawn)	.	8	.	.	.	.	.	.
